Only some compounds are listed: those with a hit (about 2.3% of all), similar ones and a draw of the others.
Mcl1-Noxa inh: Mcl-1/Noxa interaction inhibition; TR-FRET Mcl-1/Noxa peptide binding, 2 h; inhibition, % at 21.7 µM; Q07820; 220,000 tested, 1.5% active; AID 1022;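 active = compounds that cut the protein-peptide binding signal by more than 50% relative to plate controls in a single-dose test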;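 note: His-tagged Mcl-1 with rhodamine Noxa BH3 peptide and terbium anti-His antibody; 0% = Mcl-1 plus Noxa peptide wells and 100% = peptide-only wells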
Target sequence (Q07820 whole entry, looked up): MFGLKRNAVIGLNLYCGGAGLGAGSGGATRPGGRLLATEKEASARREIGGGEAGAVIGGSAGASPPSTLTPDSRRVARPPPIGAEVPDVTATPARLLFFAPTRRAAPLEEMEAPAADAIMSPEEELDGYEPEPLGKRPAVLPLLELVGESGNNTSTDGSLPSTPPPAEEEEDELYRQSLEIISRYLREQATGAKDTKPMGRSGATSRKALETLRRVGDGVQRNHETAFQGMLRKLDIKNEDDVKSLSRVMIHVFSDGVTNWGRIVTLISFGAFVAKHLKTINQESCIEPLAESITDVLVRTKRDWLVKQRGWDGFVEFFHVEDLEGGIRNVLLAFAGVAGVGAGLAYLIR
Mcl1 Bid PPI: Mcl-1/Bid interaction inhibition. Q07820. TR-FRET Mcl-1/Bid-Dy647 peptide binding, 1536-well. inhibition, % at 21.7 µM. 220,000 tested, 0.97% active. AID 1021;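 active = compounds that cut the binding signal by more than half at the single screening dose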;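 note: His-tagged Mcl-1 with europium anti-His antibody binding Bid BH3 peptide; 0% = Mcl-1 plus peptide wells and 100% = peptide-only wells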
DSG3 Ab inh: human desmoglein-3 autoantibody binding inhibition | P32926 | DSG3-coupled beads, scFv-anti-DSG3-GFP binding, flow cytometry; active compounds read low | binding (percent of control), % at 10 µM | 310,000 tested, 0.48% active | AID 588358;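 active = binding more than 3 SD below its plate's average and above zero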;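 note: hits lower antibody fragment binding to DSG3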
MCL1-BIM inh: inhibitors of human MCL1 binding to BIM-BH3 peptide; Q07820; GST-MCL1 / FITC-Bim-BH3 fluorescence polarization; inhibition, % at 10.9 µM; 320,000 tested, 0.68% active; AID 2057;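 active = inhibition above the mean inhibition of all tested compounds plus 3 SD, set per campaign, cut at about 40% in these data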;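 note: 0% = DMSO wells and 100% = unlabeled Bim-BH3 peptide control; higher means more loss of mP so more displacement of Bim peptide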
T cell HTS: T cell immune modulators affecting CD8 T cell-vesicle binding | 2C CD8+ T cell-vesicle binding, flow cytometry; active compounds read low | response (vesicle binding), % at 7 µM | 330,000 tested, 0.068% active | AID 2052;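 active = response, share of CD8 T cells binding vesicles, and their 90th percentile fluorescence all below set limits, cut at about 80% in these data, passing the limit was not always enough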;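 note: values below 100% mean blocked vesicle binding to the CD8+ T cells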
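Assay system: 2C TCR transgenic mouse naive CD8+ T cells, MACS-purified | Read-out: CD8+ gate FL2 mean fluorescence as % of same-row positive control | Signal: High-throughput flow cytometry with anti-B7-1 and anti-CD8 staining | Timing: Binding step 1.5 h, 37 °C, antibody labelling 20 min, ice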
Bim-Mcl-1: inhibitors of Bim-Mcl-1 interaction, human; Q07820; Bead-based flow cytometry, Bim peptide-Mcl-1 binding; inhibition, % at 10 µM; 190,000 tested, 0.1% active; AID 1009; in the data active = inhibition above about 40%;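 note: 0% = no compound tracer wells and 100% = peptide blocker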
An asterisk follows results filed as active; i = inactive; / = no result given.

SMILES	Mcl1-Noxa inh	Mcl1 Bid PPI	DSG3 Ab inh	MCL1-BIM inh	T cell HTS	Bim-Mcl-1
c1ccc(COc2ccc(OCCN3CCCCC3)cc2)cc1	23	9	124	2	81*	-2
CC(Oc1ccc(C(=O)c2ccc(F)cc2)cc1)C(=O)N1CCOCC1 (centres undefined)	/	/	103	-2	500	/
CC(C)CN(C(=O)COc1ccc(C(C)(C)C)cc1)C1CCS(=O)(=O)C1 (centres undefined)	/	/	98	0	278	/
O=C1CN(C(=O)c2ccc3nc(Cc4cccc(Cl)c4)oc3c2)CCN1	/	/	102	-7	518	/
COc1ccc(C(=O)NCC(c2ccco2)N(C)C)cc1S(=O)(=O)NCc1ccc(Cl)cc1 (centres undefined)	/	/	/	5	470	/
Oc1cccc(/C=N/NC(=S)Nc2cccnc2)c1O	66*	-89	95	11	574	-7
Nc1nc(N)c2cc(Sc3ccc4ccccc4c3)ccc2n1	84*	14	110	3	346	/
Cc1cccc(CS(=O)(=O)Cc2ccc(C(=O)O)o2)c1	56*	-2	104	4	340	-5
CCCCN(C(=O)/C=C/c1ccccc1)C1CCS(=O)(=O)C1 (centres undefined)	/	/	74*	0	324	/
CCOC(=O)c1nnn(-c2nonc2NC(C)=O)c1C	6	-16	52*	-11	304	-2
CN(CCO)c1nc(N)c2c(N)nc3c(c2c1C#N)CC(=O)N3C1CCCC1	46	-23	/	38	282	3
CCCCN(C(=O)CSc1nnc(-c2ccccc2OC)n1C)c1c(N)n(Cc2ccccc2)c(=O)[nH]c1=O	29	-22	105	-21	179	-1
COc1cccc(-c2cc(=O)c3cc(NC(=O)c4ccc(N(C)C)cc4)ccc3[nH]2)c1	58*	17	/	-4	295	0
CCOc1cc(/C=N\NC(=O)c2ccc(C)nc2)ccc1OC(=O)c1ccc(F)cc1	/	/	66*	3	487	/
COc1ccc(NC(=O)Nc2c(O)ccc3ccccc23)cc1	/	/	109	22	39*	/
Cc1c(C(=O)NCc2ccc3c(c2)OCO3)sc2nc(-c3ccc(F)cc3)cn12	10	8	91	-3	382	0
CN(C)S(=O)(=O)c1ccc(NC(=O)C2CC(=O)N(Cc3ccccc3Cl)C2)cc1 (centres undefined)	/	/	88	-10	304	/
CCc1ccc(NC(=O)Cn2nc(C(F)(F)F)c3c2CCC3)cc1	11	54*	108	2	290	-3
O=c1cc(CSc2nnc(-c3cccs3)n2Cc2ccccc2)nc2sc3ccccc3n12	59*	-97	96	21	179	-1
COc1ccc(-c2nnc(Nc3nc4c(OC)cccc4s3)o2)c(OC)c1	-6	-74	85	8	411	-1
O=C(CSc1nc(-c2ccccc2)nc2c1Cc1ccccc1O2)Nc1ccc(C(=O)O)cc1	27	88*	92	/	/	-1
COc1ccc(OC)c(CCNC(=O)CCC(=O)N2CCOc3ccc(C)cc32)c1	/	/	68*	1	769	/
Cc1cc2ccccn2c1C(=O)c1ccc(N/N=C/c2ccc(C(=O)O)cc2)c([N+](=O)[O-])c1	93*	73*	93	/	/	/
O=C(NCCC(=O)N1CCc2ccccc21)c1ccco1	/	/	125	-4	359	/
CCCCn1c(=NC(=O)c2cccnc2)c(C#N)cc2c(=O)n3cccc(C)c3nc21	13	-28	/	48*	i	-6
SMILES	Mcl1-Noxa inh	Mcl1 Bid PPI	DSG3 Ab inh	MCL1-BIM inh	T cell HTS	Bim-Mcl-1
Cc1cccn2c(=O)c3cc(C(=O)NCc4cccnc4)c(=N)n(C(C)C)c3nc12	6	-58	102	14	854	2
Cc1nc(NC(=O)C(C)(C)C)sc1-c1csc(N)n1	/	/	99	/	/	/
CCN1CCc2c(sc(NC(=O)Cc3ccccc3)c2C(N)=O)C1	/	/	82	7	598	/
O=C1NN(c2ccc(Cl)cc2)C(=O)/C1=C\c1ccc(-c2cccc(C(=O)O)c2)o1	81*	21	100	/	/	0
Fc1cccc(CSc2ccc(-c3ccco3)nn2)c1	7	0	113	19	205	-8
O=C(/C=C/c1ccco1)NC(=S)Nc1ccc(O)c(-c2nc3ccccc3s2)c1	52*	59*	98	15	324	-6
CS(=O)(=O)NN1C(=O)c2ccccc2NC1c1cccc(O)c1 (centres undefined)	4	-9	110	0	231	5
COc1ccc(OC)c(Nc2nc(-c3sc(NC(=O)c4ccccc4)nc3C)cs2)c1	29	-18	/	-18	498	-1
CC(=O)Nc1sc(N/N=C\c2ccccc2)nc1-c1cccs1	55*	-38	88	-13	570	-37
CC1(OC(=O)C2CCCC2)C(=O)C=C2C=C(c3ccsc3)OC=C2C1=O (centres undefined)	51*	-17	92	24	611	/
Cc1cn([C@H]2C[C@H](O)[C@@H](CNS(=O)(=O)N3CCCC3)O2)c(=O)[nH]c1=O	/	/	100	/	/	/
COc1ccc(OCc2cc(C(=O)NCCN3CCCc4ccccc43)no2)c(Cl)c1	/	/	115	-10	327	/
O=c1c2ccccc2ncn1-c1ccc(Cl)cc1Cl	-9	-5	106	-3	i	/
Cc1nc(CNC(=O)C2CCC(=O)N(CCc3ccc(Cl)cc3)C2)sc1C (centres undefined)	/	/	/	7	47*	/
COC(=O)c1ccc(N2C(=O)CC(Sc3n[nH]c(C)n3)C2=O)cc1 (centres undefined)	53*	-17	102	-1	525	0
Cc1ccc(NC(=O)CN2C(=O)N/C(=C/c3cc(C)n(-c4ccc(C(=O)O)cc4)c3C)C2=O)cc1	76*	-123	101	/	/	1
Oc1ccc(N2CCN(c3ncnc4sc(-c5ccccc5)cc34)CC2)cc1	87*	15	91	/	/	2
O=C(NCc1ccc(Cl)cc1)c1ccncc1	/	/	83*	-15	714	/
N#CC1=C(N)C(C#N)(C#N)C(c2cccnc2)C2CN(C(=O)OCc3ccccc3)CC=C12 (centres undefined)	-2	-21	98	18	206	-1
O=C(N/N=C/c1ccnc2ccccc12)c1ccccc1O	/	/	89	/	137	/
CC(=O)C1=C(C)NC(SCC(N)=O)=C(C#N)C1c1cccs1 (centres undefined)	9	-11	84	2	195	0
CCCSC1=N/C(=C\C=C\c2ccco2)C(=O)S1	76*	5	85	39	350	0
COC(=O)COc1ccc2c(c1)O/C(=C\c1ccco1)C2=O	/	/	97	0	442	/
